Data on 26 compounds can be found in ChEMBL document CHEMBL1132335, “Discovery and synthesis of (S)-3-[2-(3,4-dimethoxyphenyl)ethoxy]-2- (4,6-dimethylpyrimidin-2-yloxy)-3,3-diphenylpropionic acid (LU 302872), a novel orally active mixed ET(A)/ET(B) receptor antagonist” (J Med Chem, 1999).

Assay [1] deals with T1, Endothelin receptor type B (Homo sapiens, UniProt P24530).
T1 sequence (P24530 whole entry): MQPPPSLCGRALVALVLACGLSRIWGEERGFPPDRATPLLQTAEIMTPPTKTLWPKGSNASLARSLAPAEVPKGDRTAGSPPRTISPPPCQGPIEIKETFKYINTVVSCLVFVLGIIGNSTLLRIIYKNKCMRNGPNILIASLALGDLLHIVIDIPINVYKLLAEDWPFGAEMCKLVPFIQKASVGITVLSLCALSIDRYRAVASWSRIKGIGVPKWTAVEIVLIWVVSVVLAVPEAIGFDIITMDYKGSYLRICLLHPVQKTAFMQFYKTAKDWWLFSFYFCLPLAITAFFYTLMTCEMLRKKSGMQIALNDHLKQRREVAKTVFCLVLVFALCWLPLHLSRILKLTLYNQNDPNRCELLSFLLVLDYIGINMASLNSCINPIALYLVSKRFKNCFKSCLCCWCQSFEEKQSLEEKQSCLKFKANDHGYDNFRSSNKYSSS
Nature of the assay: Inhibition of [125I]ET-3 (ETB assay) binding to human cloned Endothelin B receptor in CHO cells. The assay is classed as cell-based. The essentials: (§1)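 CHO cells stably expressing human ETA or ETB receptor; 10–50 µg membrane protein incubated 30 min at 25 °C in 50 mM Tris-HCl pH 7.4, 5 mM MnCl2, 40 µg/mL bacitracin, 0.2% BSA, with 25 pM [125I]ET-1 (ETA) or 25 pM [125I]ET-3 (ETB). Nonspecific binding with 0.1 µM ET-1; filtration, scintillation counting. Triplicate, repeated at least once; Ki by Cheng–Prusoff or nonlinear regression, ±SE.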

For assay [2], the target named is T2, Endothelin receptor, ET-A/ET-B (Homo sapiens) (UniProt P24530+P25101). Nature of the assay: Selectivity for Endothelin A receptor compared to Endothelin B receptor. The assay is classed as protein assay.
Assay [3] deals with Rattus norvegicus. The assay is described as follows: Inhibition of big ET-induced blood pressure increase in drug treated rats with LU 135252 and 10 mg/Kg of compound given perorally was reported as (AUD 30 min) in mmHg(min). The assay is classed as functional. The essentials:
(§2)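 Male Sprague–Dawley rats dosed 10 mg/kg p.o.; urethane anesthesia (1.6 g/kg i.p.), tracheotomy 90 min later, carotid artery cannulated for blood pressure, jugular vein for agonist. Big ET-1 20 µg/kg i.v. at 120 min post-dose; pressure recorded over 30 min as area under the data (AUD30min), compared with control; mean ± SEM.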

Assay [4] relates to Rattus norvegicus. The assay is described as follows: Percent reduction of big ET-induced blood pressure increase in drug treated rats with LU 135252 and 10 mg/Kg of compound given perorally was reported as (AUD 30 min) in mmHg(min). The assay is classed as functional. The essentials:
as §2

Another assay has as its target T3, Endothelin-1 receptor (Homo sapiens, UniProt P25101).
T3 sequence (P25101 whole entry): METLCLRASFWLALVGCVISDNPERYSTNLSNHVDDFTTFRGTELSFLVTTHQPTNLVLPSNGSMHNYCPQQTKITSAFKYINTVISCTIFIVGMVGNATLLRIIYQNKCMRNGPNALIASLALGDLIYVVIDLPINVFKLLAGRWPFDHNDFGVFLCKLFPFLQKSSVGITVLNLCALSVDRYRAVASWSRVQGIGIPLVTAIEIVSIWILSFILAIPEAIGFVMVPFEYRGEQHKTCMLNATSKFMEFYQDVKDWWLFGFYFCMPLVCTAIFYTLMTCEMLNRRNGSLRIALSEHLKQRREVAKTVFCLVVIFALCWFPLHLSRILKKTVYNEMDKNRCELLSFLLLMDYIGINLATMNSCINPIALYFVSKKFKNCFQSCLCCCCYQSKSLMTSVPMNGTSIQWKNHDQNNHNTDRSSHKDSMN
The assay is described as follows: Inhibition of [125I]-ET-1 (ETA assay) binding to human cloned Endothelin A receptor in CHO cells. The assay is classed as cell-based. The essentials:
as §1

Assay [5] has as its target T2, Endothelin receptor, ET-A/ET-B (Homo sapiens). The assay is described as follows: Compound was tested for %inhibition of big ET-induced bronchospasm in guinea pigs with LU 135252 and balanced ETA/B receptor antagonists at 10 mg/kg oral dose was reported as (AUD 30 min) in mL(min). Conditions: Cavia porcellus.
For assay [6] the target is unchanged. Nature of the assay: Compound was tested for inhibition of big ET-induced bronchospasm in drug treated guinea pigs with LU 135252 and balanced ETA/B receptor antagonists at 10 mg/kg oral dose was reported as (AUD 30 min) in mL(min). Conditions: Cavia porcellus.
In assay [7] the target is T4, Endothelin receptor (Rattus norvegicus) (UniProt P26684+P21451). To be noted: Blood, 10 mg/kg.
T4 sequence (P21451 whole entry, looked up): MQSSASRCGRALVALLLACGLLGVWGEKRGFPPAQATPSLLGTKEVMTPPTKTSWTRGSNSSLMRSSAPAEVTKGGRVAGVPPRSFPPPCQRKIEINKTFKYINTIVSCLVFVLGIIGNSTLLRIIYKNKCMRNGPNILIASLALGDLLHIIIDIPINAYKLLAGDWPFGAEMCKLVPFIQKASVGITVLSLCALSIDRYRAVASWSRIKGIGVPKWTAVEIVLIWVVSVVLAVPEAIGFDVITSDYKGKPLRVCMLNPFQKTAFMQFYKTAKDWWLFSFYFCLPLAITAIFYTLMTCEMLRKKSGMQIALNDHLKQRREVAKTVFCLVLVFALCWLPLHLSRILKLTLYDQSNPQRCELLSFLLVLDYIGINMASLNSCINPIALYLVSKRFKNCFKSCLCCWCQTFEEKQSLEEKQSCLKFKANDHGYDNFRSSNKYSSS
T4 sequence (P26684 whole entry, looked up): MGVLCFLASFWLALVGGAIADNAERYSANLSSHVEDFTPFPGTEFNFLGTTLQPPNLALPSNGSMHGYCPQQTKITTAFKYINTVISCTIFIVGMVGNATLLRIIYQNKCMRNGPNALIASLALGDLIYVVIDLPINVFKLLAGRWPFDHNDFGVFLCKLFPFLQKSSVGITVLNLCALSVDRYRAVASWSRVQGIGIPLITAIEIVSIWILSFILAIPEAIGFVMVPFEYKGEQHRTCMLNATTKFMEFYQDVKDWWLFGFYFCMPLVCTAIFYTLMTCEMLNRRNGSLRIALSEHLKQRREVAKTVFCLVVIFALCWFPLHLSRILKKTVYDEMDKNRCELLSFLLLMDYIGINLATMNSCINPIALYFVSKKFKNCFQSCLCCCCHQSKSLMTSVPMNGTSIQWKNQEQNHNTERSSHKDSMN
Assay [8] has as its target T4, Endothelin receptor (Rattus norvegicus). Conditions: Blood, 10 mg/kg. This is another data set of the same source.
Assay [9] relates to Rattus norvegicus. Nature of the assay: Inhibition of big ET-induced blood pressure increase in drug treated rats with 10 mg/Kg of compound given perorally was reported as (AUD 30 min) in mmHg(min). The assay is classed as functional. The essentials:
as §2

For assay [10], the target named is T2, Endothelin receptor, ET-A/ET-B (Homo sapiens). To be noted: Rattus norvegicus; 10 mg/kg.
Assay [11] has the same target. To be noted: Rattus norvegicus; 30 mg/kg.

As usually defined, the Ki is the dissociation constant of the complex between target and ligand, obtained from inhibition or displacement. A higher Ki goes with weaker binding. Regarding `COc1ccc(CCOC(c2ccccc2)(c2ccccc2)C(Oc2nc(C)cc(C)n2)C(=O)O)cc1` (stereo not drawn), the Ki in [1] stood at 24.2 nM. The Ratio in [2] stood at 4. Besides, the BP increase with Rattus norvegicus [3] was found to be 976 mmHg; in the assay with Rattus norvegicus [4], 33%.

For `Cc1cc(C)nc(OC(C(=O)O)C(OCCc2ccccc2)(c2ccccc2)c2ccccc2)n1` (stereo not drawn), the Ki was 230 nM in [1] and 25 nM at Endothelin-1 receptor. For the same compound, in assay [2], the Ratio came out at 9.2.

Regarding `COc1ccc(OC(c2ccccc2)(c2ccccc2)C(Oc2nc(C)cc(C)n2)C(=O)O)cc1OC` (stereo not drawn), the Ki in assay [1] was determined as 60 nM; at Endothelin-1 receptor, 0.48 nM. For the same compound, in assay [2], the Ratio turned out to be 125.

For the compound `COc1ccc(CCOC(c2ccccc2)(c2ccccc2)[C@H](Oc2nc(C)cc(C)n2)C(=O)O)cc1OC` [FELOPRENTAN], the Ki worked out at 4.75 nM in assay [1] and 2.15 nM on Endothelin-1 receptor. For the same compound, the Ratio in assay [2] was determined as 2.2. Besides, the values for the BP increase in the assay on Rattus norvegicus [3] and in the assay on Rattus norvegicus [4] were 583 mmHg and 61%, respectively. Also, the Reduction in respiratory volume stood at 79% in [5] and 46 mL in [6].

For the compound `Cc1cc(C)nc(OC(C(=O)O)C(OCCc2ccc(C(=O)O)cc2)(c2ccccc2)c2ccccc2)n1` (stereo not drawn), the Ki was 115 nM in [1] and 1.5 nM at Endothelin-1 receptor. Besides, the Ratio in assay [2] was 77.

`Cc1ccc(CCCOC(c2ccccc2)(c2ccccc2)C(Oc2nc(C)cc(C)n2)C(=O)O)cc1` (stereo not drawn): the Ki was determined as 170 nM in assay [1] and 23 nM at Endothelin-1 receptor.

As to `COc1ccccc1Oc1c(NS(=O)(=O)c2ccc(C(C)(C)C)cc2)nc(-c2ncccn2)nc1OCCO`, the results for the BP increase in [7] and in [8] were 7% and 1400 AUD30min, respectively.

Consider `CCOc1ccc(CCOC(c2ccccc2)(c2ccccc2)C(Oc2nc(C)cc(C)n2)C(=O)O)cc1OC` (stereo not drawn), for which the values for the Ki (in assay [1]; at Endothelin-1 receptor) were 25.1 nM and 3.13 nM, respectively. Further, the Ratio in assay [2] stood at 8. In addition, the results for the BP increase in the assay on Rattus norvegicus [3] and in the assay on Rattus norvegicus [4] were 475 mmHg and 68%, respectively.

Take `Cc1cc(C)nc(OC(C(=O)O)C(OCCc2ccc(Cl)cc2)(c2ccccc2)c2ccccc2)n1` (stereo not drawn): in assay [1], the Ki is 94.1 nM. For the same compound, in assay [2], the Ratio came out at 4.7.

On to `COc1cc(/C=C/COC(c2ccccc2)(c2ccccc2)C(Oc2nc(C)cc(C)n2)C(=O)O)cc(OC)c1OC` (stereo not drawn), for which the results for the Ki (in assay [1]; on Endothelin-1 receptor) were 20 nM and 48 nM, respectively. In addition, the Ratio in assay [2] is 0.4.

Take `CCc1ccc(C(OCCc2ccc(OC)cc2)(c2ccc(CC)cc2)C(Oc2nc(C)cc(OC)n2)C(=O)O)cc1` (stereo not drawn): the values for the Ki (in assay [1]; on Endothelin-1 receptor) were 160 nM and 155 nM, respectively. Further, the Ratio in assay [2] worked out at 1.

Turning to `COc1ccc(CCOC(c2ccccc2)(c2ccccc2)C(Oc2nc(C)cc(C)n2)C(=O)O)cc1OC` (stereo not drawn), the Ratio in assay [2] is 2. The BP increase in the assay with Rattus norvegicus [3] came out at 641 mmHg; with Rattus norvegicus [4], 58%. Further, the Reduction in respiratory volume in assay [5] came out at 67%; in [6], 71 mL.

For the compound `COc1ccc(CCOC(c2ccc(Cl)cc2)(c2ccc(Cl)cc2)C(Oc2nc3c(c(OC)n2)CCC3)C(=O)O)cc1OC` (stereo not drawn), the values for the Ki (in [1]; on Endothelin-1 receptor) were 215 nM and 290 nM, respectively. Also, the Ratio in [2] stood at 0.7.

Regarding `CCc1ccc(C(OCCc2ccc(OC)cc2)(c2ccc(CC)cc2)C(Oc2nc(C)cc(C)n2)C(=O)O)cc1` (stereo not drawn), the Ki in assay [1] was determined as 195 nM; on Endothelin-1 receptor, 250 nM. Further, the Ratio in [2] was determined as 0.8.

With `COc1ccc(COC(c2ccccc2)(c2ccccc2)C(Oc2nc(C)cc(C)n2)C(=O)O)cc1OC` (stereo not drawn), the Ki in assay [1] came to 63 nM; on Endothelin-1 receptor, 2 nM. Moreover, in assay [2], the Ratio stood at 31.

For the compound `Cc1ccc(/C=C/COC(c2ccccc2)(c2ccccc2)C(Oc2nc(C)cc(C)n2)C(=O)O)cc1` (stereo not drawn), the Ki worked out at 320 nM in [1] and 32 nM at Endothelin-1 receptor.

Regarding `Cc1cc(C)nc(OC(C(=O)O)C(OCCc2ccc(O)cc2)(c2ccccc2)c2ccccc2)n1` (stereo not drawn), the results for the Ki (in assay [1]; on Endothelin-1 receptor) were 16.2 nM and 3.48 nM, respectively. In addition, in assay [2], the Ratio stood at 4.7.

`COc1cc(CCOC(c2ccccc2)(c2ccccc2)C(Oc2nc(C)cc(C)n2)C(=O)O)ccc1OCC(=O)O` (stereo not drawn): the figures for the Ki (in [1]; on Endothelin-1 receptor) were 24 nM and 1.92 nM, respectively. In addition, the Ratio in [2] was 12. Besides, the figures for the BP increase with Rattus norvegicus [3] and in the assay on Rattus norvegicus [4] were 1294 mmHg and 14%, respectively.

In the assay with Rattus norvegicus [9], `COc1cc(OC)nc(O[C@H](C(=O)O)C(OC)(c2ccccc2)c2ccccc2)n1` [DARUSENTAN] gave a BP increase of 636 mmHg. In addition, the Reduction in respiratory volume worked out at 19 mL in [10] and 172 mL in assay [11].

At Endothelin-1 receptor, `COc1ccc(CCOC(c2ccccc2)(c2ccccc2)C(Oc2nc(C)cc(OC)n2)C(=O)O)cc1` (stereo not drawn) gave a Ki of 1.95 nM. The Ratio in [2] worked out at 11.8.

For the compound `CCc1ccc(C(OCCc2ccc(OC)c(OC)c2)(c2ccc(CC)cc2)C(Oc2nc(C)cc(OC)n2)C(=O)O)cc1` (stereo not drawn), the Ki in assay [1] was 40 nM; on Endothelin-1 receptor, 39.3 nM. In addition, the Ratio in [2] is 1.

Regarding `COc1cc(CCOC(c2ccccc2)(c2ccccc2)C(Oc2nc(C)cc(C)n2)C(=O)O)cc(OC)c1OC` (stereo not drawn), the Ki was 3.21 nM in assay [1] and 1.38 nM on Endothelin-1 receptor. For the same compound, the Ratio in assay [2] was 2.3. The BP increase in the assay on Rattus norvegicus [3] is 1123 mmHg; with Rattus norvegicus [4] it was 25%.

Turning to `COc1cc(C)nc(OC(C(=O)O)C(OCCc2ccc(OC)c(OC)c2)(c2ccccc2)c2ccccc2)n1` (stereo not drawn), the inhibition constant (Ki) was determined as 14.7 nM in assay [1] and 2.37 nM at Endothelin-1 receptor. The Ratio in [2] worked out at 6.2.

On to `COc1cc(C)nc(OC(C(=O)O)C(OCCc2ccc(OC)c(OC)c2)(c2ccc(Cl)cc2)c2ccc(Cl)cc2)n1` (stereo not drawn), for which the Ratio in assay [2] was 0.6.

On to `Cc1ccc(CCOC(c2ccccc2)(c2ccccc2)C(Oc2nc(C)cc(C)n2)C(=O)O)cc1` (stereo not drawn), for which the Ki in [1] worked out at 55 nM; at Endothelin-1 receptor, 32.5 nM.

For `COc1ccc(CCOC(c2ccc(C)cc2)(c2ccc(C)cc2)C(Oc2nc(OC)c3c(n2)OCC3)C(=O)O)cc1` (stereo not drawn), the results for the Ki (in [1]; at Endothelin-1 receptor) were 71.2 nM and 105 nM, respectively. Moreover, in assay [2], the Ratio is 0.7.
